pIC50: −log10 of the molar value.
Key:
[1] = Ultraviolet radiation absorbing capacity of the compound at 315 to 400 nm; format: physicochemical; conditions: 0.4 µM
[2] = Antioxidant activity assessed as DPPH radical scavenging activity after 30 mins under dark condition; format: functional
Method in brief: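 Serially diluted samples were run in replicates of four, and 200 μM DPPH (concentration as added) was added. MeOH served as the negative control and rutin (820 μM) as the positive control. A row without DPPH gave the background correction. Plates were held in the dark for 30 min, then read at 517 nm. IC50 was interpolated from % scavenging versus log concentration and reported as mean ± SD.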

[3] = Antioxidant activity assessed as DPPH radical scavenging activity after 30 mins under dark condition relative to rutin; format: functional

| Structure (SMILES) | Activity [1] | pIC50 [2] | Activity [3] [%] |
| --- | --- | --- | --- |
| O=c1cc(-c2cc(O)c(O)c(-c3c(O)cc(O)c4c(=O)cc(-c5ccc(O)c(O)c5)oc34)c2)oc2cc(O)cc(O)c12 | Active | 4.47 | 13 |
| COc1cc(/C=C/C(=O)O)ccc1O [FERULATE] | Active | 4.12 | – |
| O=C1CC(c2cc(O)c(O)c(-c3c(O)cc(O)c4c(=O)cc(-c5ccc(O)c(O)c5)oc34)c2)Oc2cc(O)cc(O)c21 (racemic) | Active | 3.89 | – |
| COc1cc(C=O)ccc1O [VANILLIN] | Active | 1.84 | – |
| O=C(O)/C=C/c1ccc(O)cc1 [COUMARIC ACID] | Active | 1.53 | – |
| C[C@@H]1O[C@@H](OC[C@H]2O[C@@H](Oc3c(-c4ccc(O)c(O)c4)oc4cc(O)cc(O)c4c3=O)[C@H](O)[C@@H](O)[C@@H]2O)[C@H](O)[C@H](O)[C@H]1O [RUTIN] | – | 4.41 | – |
| O=Cc1ccc(O)cc1 [4-HYDROXYBENZALDEHYDE] | Active | 0.32 | – |

Reference: ChEMBL document CHEMBL4190302, “Antarctic Moss Biflavonoids Show High Antioxidant and Ultraviolet-Screening Activity” (J Nat Prod, 2017)
